Source: PubChem BioAssay
Runt-CBFb FRET: inhibitors of human RUNX1 Runt domain binding to CBFb | Q01196+Q13951 | Cerulean-Runt/Venus-CBFb FRET ratio 530/480, 1 h | inhibition, % at 20 µM | 0.46% of 220,000 active | AID 1496;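 active means inhibition over about 50% at 20 µM in the single-dose screen, limit read from the data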
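System: Cerulean-labeled Runt domain protein | Quantity: 100 nM of each labeled protein | Schedule: 1 h compound exposure, room temperature | Detection: Fluorescence energy transfer, 422 nm excitation, 530/480 nm emission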
Runt-SMMHC FRET: blocks binding of human RUNX1 Runt domain to CBFb-SMMHC; Cerulean-Runt/Venus-CBFb-SMMHC FRET ratio 530/480, 1 h; 0.74% of 220,000 active; AID 1434; Q01196+Q13951; inhibition, % at 20 µM;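 active means mean inhibition across duplicate retests at 20 µM reaching about 50%, limit read from the data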;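 further: inhibitors lower the FRET ratio by blocking Runt binding to CBFb-SMMHC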
RanGTP-Imp inh: disruptors of Ran-importin-beta complex formation – biochemical, FRET, CFP-Ran, YFP-importin-beta, homogeneous, primary screen; cell-free CFP-Ran/YFP-importin-beta FRET ratio; inhibition, % (test concentration not listed); 1.1% of 300,000 active;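 active means more than half of the replicate wells show a fall in the fluorescence ratio signal beyond about 16%, limit read from the data, passing the limit was not always enough; inconclusive means exactly half of the replicate wells pass the set limit; inactive means fewer than half of replicates pass the limit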
Hck-Nef inh: inhibitors of human Hck kinase activated by Nef. AID 463187. inhibition, % at 20 µM. P08631. Recombinant Hck-YEEI plus Nef, Z-Lyte FRET kinase assay. 0.68% of 220,000 active;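 active means Hck-Nef kinase inhibition above about 50%, limit read from the data; inactive means inhibition below that limit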
Target sequence (P08631 whole entry, looked up): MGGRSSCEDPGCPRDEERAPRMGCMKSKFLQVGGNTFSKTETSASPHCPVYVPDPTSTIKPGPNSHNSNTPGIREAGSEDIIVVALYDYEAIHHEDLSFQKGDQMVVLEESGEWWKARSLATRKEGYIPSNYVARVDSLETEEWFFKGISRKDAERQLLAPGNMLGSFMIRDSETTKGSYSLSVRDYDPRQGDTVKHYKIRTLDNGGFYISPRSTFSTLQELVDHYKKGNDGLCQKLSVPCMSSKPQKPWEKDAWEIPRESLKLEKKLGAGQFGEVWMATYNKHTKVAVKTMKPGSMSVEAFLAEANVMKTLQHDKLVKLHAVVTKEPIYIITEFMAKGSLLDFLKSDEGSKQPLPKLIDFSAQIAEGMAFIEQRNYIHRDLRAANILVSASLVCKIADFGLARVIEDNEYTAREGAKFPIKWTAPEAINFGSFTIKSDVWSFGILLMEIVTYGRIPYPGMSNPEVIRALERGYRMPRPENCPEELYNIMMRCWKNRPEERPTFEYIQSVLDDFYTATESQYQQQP
Hits are given with their value. This is a sample that favours compounds with a hit; in the whole collection about 1.8% have one here.

For COc1ccc(C2/C(=C(/O)c3ccc(F)cc3)C(=O)C(=O)N2CCCN2CCOCC2)cc1OC (configuration not stated) the results were RanGTP-Imp inh inactive.
For CC(C)c1cccc(C(C)C)c1NC(=S)Nc1cccc(Cl)c1 the results were Runt-CBFb FRET inactive, Runt-SMMHC FRET inactive, RanGTP-Imp inh inactive and Hck-Nef inh inactive.
`CC(=O)c1cc2c(cc1NC(=O)Nc1cccc(Cl)c1)OCCO2` gave Runt-CBFb FRET inactive, Runt-SMMHC FRET 62.0, RanGTP-Imp inh inconclusive and Hck-Nef inh inactive.
`COc1cccc(C(=O)Nc2nc3c(s2)CN(C)CC3)c1` gave Runt-SMMHC FRET 87, RanGTP-Imp inh inactive and Hck-Nef inh inactive.
Screening COc1ccc(N2CC(C(=O)N3CCCC(C)C3)CC2=O)cc1 (configuration not stated) returned RanGTP-Imp inh inactive.
`CCOC(=O)c1cc2c(=O)n3ccccc3nc2n(Cc2ccco2)c1=NC(=O)c1ccccc1OCC` gave Runt-CBFb FRET 74, Runt-SMMHC FRET 88, RanGTP-Imp inh inactive and Hck-Nef inh inactive.
`O=C(NCc1nc2ncc(Br)cc2[nH]1)c1ccccc1` gave Runt-CBFb FRET inactive, Runt-SMMHC FRET inactive, RanGTP-Imp inh inactive and Hck-Nef inh inactive.
Cc1ccc(C(=O)NCCNC(=O)COc2ccc(Cl)cc2)cn1 was read as RanGTP-Imp inh inactive.
`O=C(O)Cn1c2c(c3ccccc31)CCCC2` gave Runt-CBFb FRET inactive, Runt-SMMHC FRET inactive, RanGTP-Imp inh 29 and Hck-Nef inh inactive.
For CC12CCC(=O)N1c1c(sc3nc(N4CCOCC4)c4c(c13)CCCC4)C(=O)N2 (configuration not stated) the results were Runt-CBFb FRET inactive, Runt-SMMHC FRET 95.9, RanGTP-Imp inh inactive and Hck-Nef inh 60.8.
`Oc1cccc(/C=N/NC(=S)Nc2cccnc2)c1O` gave Runt-CBFb FRET inactive, Runt-SMMHC FRET inactive, RanGTP-Imp inh inactive and Hck-Nef inh inactive.
C=CCn1c(CNS(=O)(=O)c2ccc(Br)cc2)n[nH]c1=S was read as RanGTP-Imp inh inactive.
For Cc1cc(Nc2c(C)n(C)n(-c3ccccc3)c2=O)n2c(nc3cc(F)c(F)cc32)c1C#N the results were Runt-CBFb FRET inactive, Runt-SMMHC FRET inactive, RanGTP-Imp inh 96.3 and Hck-Nef inh inactive.
CC(OC(=O)CNC(=O)COc1ccccc1)C(=O)N(C)Cc1ccccc1 (configuration not stated) was read as RanGTP-Imp inh inactive.
Screening Cc1cccc(CNC(=O)C(C)n2nc(C)c3c(C)n(-c4ccccc4)nc3c2=O)c1 (configuration not stated) returned RanGTP-Imp inh inactive.
`COc1ccccc1Nc1cc2cc(Br)ccc2c(=O)[nH]1` gave RanGTP-Imp inh 34.5.
O=c1oc2c(CN3CCCCC3)c(O)ccc2c2c1CCCC2 was read as Runt-CBFb FRET inactive, Runt-SMMHC FRET inactive, RanGTP-Imp inh inactive and Hck-Nef inh inactive.
For CN(C)/C=C1/Sc2ccccc2C1=O the results were Runt-CBFb FRET inactive, Runt-SMMHC FRET inactive, RanGTP-Imp inh 18.5 and Hck-Nef inh inactive.
COc1ccc(/C=N/Nc2cc(C)nc3ccc(OC)cc23)c(OC)c1 was read as RanGTP-Imp inh 20.1.
For CCC[C@@H](NS(=O)(=O)c1ccc(C)cc1)C(=O)Oc1ccc2c3c(c(=O)oc2c1)CCC3 the results were Runt-CBFb FRET inactive, Runt-SMMHC FRET inactive, RanGTP-Imp inh inactive and Hck-Nef inh inactive.
COCCN1C=C(C(=O)OC)C(c2ccc3c(c2)OCO3)C(C(=O)OC)=C1 was read as Runt-CBFb FRET inactive, Runt-SMMHC FRET inactive, RanGTP-Imp inh inactive and Hck-Nef inh inactive.
Cc1ccc(/C=C/C2=Cc3c(sc(NC(=O)CSc4n[nH]c(N)n4)c3C#N)C(C)(C)C2)o1 was read as Runt-CBFb FRET inactive, Runt-SMMHC FRET inactive, RanGTP-Imp inh inactive and Hck-Nef inh 63.8.
For CC[C@H](C)/C=C(C)/C=C/C1=CC2=CC(=O)[C@]3(C)OC(=O)[C@@H](C(C)=O)[C@@H]3C2=CO1 the results were Runt-CBFb FRET inactive, Runt-SMMHC FRET 85.4, RanGTP-Imp inh 54.7 and Hck-Nef inh inactive.
Screening Cc1ccccc1-n1nc2c(c1NC(=O)c1cc3ccccc3oc1=O)CS(=O)(=O)C2 returned Runt-CBFb FRET inactive, Runt-SMMHC FRET inactive, RanGTP-Imp inh 17 and Hck-Nef inh inactive.
For COc1cc(NC(=O)CN2CCN(CC(=O)Nc3ccccc3OC)CC2)cc(OC)c1 the results were RanGTP-Imp inh inactive.
`CCn1c2ccccc2c(=O)c2ccccc21` gave Runt-CBFb FRET inactive, Runt-SMMHC FRET 91.1, RanGTP-Imp inh 145.1 and Hck-Nef inh 141.8.
`CCCOc1c(Br)cc(C2C3=C(CCCC3=O)N(CC)C3=C2C(=O)CCC3)cc1OC` gave Runt-CBFb FRET 94, Runt-SMMHC FRET 90, RanGTP-Imp inh 96 and Hck-Nef inh inactive.
`COc1ccc(C(=O)Nc2ccc(NC(=O)C3CC3)nc2)cc1` gave RanGTP-Imp inh inactive.
`O=S(=O)(c1ccc(-c2ccon2)s1)N1CCN(c2ccncc2)CC1` gave Runt-CBFb FRET inactive, Runt-SMMHC FRET inactive, RanGTP-Imp inh inconclusive and Hck-Nef inh inactive.
For Cc1cccn2c(=O)c3cc(C(=O)NC4CCCC4)c(=N)n(Cc4ccc(F)cc4)c3nc12 the results were RanGTP-Imp inh 178.3.
Screening CCCn1c(=N)c(S(=O)(=O)c2ccccc2)cc2c(=O)n3cccc(C)c3nc21 returned RanGTP-Imp inh 145.
Screening Clc1cccc(Cl)c1CSc1nnc(CN2CCOCC2)n1-c1ccccc1 returned Runt-CBFb FRET inactive, Runt-SMMHC FRET inactive, RanGTP-Imp inh inactive and Hck-Nef inh inactive.
N=c1c(C(=O)NCC2CCCO2)cc2c(=O)n3ccccc3nc2n1Cc1ccc(Cl)cc1 (configuration not stated) was read as RanGTP-Imp inh 179.8.
Screening CS(=O)(=O)c1ccc(Cl)c(NC(=O)COC(=O)CCCN2C(=O)c3cccc4cccc(c34)C2=O)c1 returned RanGTP-Imp inh 25.2.
`COc1ccc(C2C3=C(CC(C)(C)CC3=O)N(C)C3=C2C(=O)CC(C)(C)C3)cc1OC` gave RanGTP-Imp inh inactive.
Screening O=C(c1cccs1)N1CCC(c2nc3c(nnn3Cc3c(Cl)cccc3Cl)c(=O)[nH]2)CC1 returned RanGTP-Imp inh inactive.
Screening CCn1nc(NC(=O)c2cccs2)c2cc3ccccc3nc21 returned Runt-CBFb FRET inactive, Runt-SMMHC FRET inactive, RanGTP-Imp inh 39 and Hck-Nef inh inactive.
O=S(=O)(N/N=C\c1ccc(-c2ccccc2Cl)o1)c1ccccc1 was read as Runt-CBFb FRET inactive, Runt-SMMHC FRET inactive, RanGTP-Imp inh inactive and Hck-Nef inh inactive.
Screening Nc1nc(CSc2nnnn2-c2ccc(F)c(Cl)c2)nc(N2CCOCC2)n1 returned RanGTP-Imp inh inactive and Hck-Nef inh inactive.
`COc1ccc(C)cc1NC(=O)NNC(=O)C1CCC(C(C)(C)C)CC1` (configuration not stated) gave Runt-CBFb FRET inactive, Runt-SMMHC FRET inactive, RanGTP-Imp inh inactive and Hck-Nef inh inactive.
`Cc1ccc(-c2ccc(=O)n(Cc3cccc(Br)c3)n2)cc1` gave RanGTP-Imp inh inactive.
